The list is not random: actives were taken first. Their share in the collection is about 3.1%.
aDG glyco act: alpha-DG glycosylation activation. Pro5-aDG cells, alpha-DG glycosylation AlphaScreen (IIH6); 0% Pro5, 100% B10-LARGE cell signal. 360,000 tested, 0.22% active. AID 624168. activation, % at 10 µM;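 active = activation of at least 8% versus controls, or a plate z-score of at least 8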;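 note: Pro5 are CHO cells carrying HIG-tagged alpha-DG that lacks glycosylation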
ADAM17 inh: inhibits human ADAM17; P78536; recombinant ADAM17, EDANS/DABCYL FRET peptide cleavage; inhibition, % at 6.95 µM; 370,000 tested, 0.83% active;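 active = inhibition above the mean of compounds lying between control limits plus 3 SD, set per campaign, cut at about 8.5% in these data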;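 note: 0% = DMSO-only wells as the low control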
Target sequence (P78536 215-824 limits assumed): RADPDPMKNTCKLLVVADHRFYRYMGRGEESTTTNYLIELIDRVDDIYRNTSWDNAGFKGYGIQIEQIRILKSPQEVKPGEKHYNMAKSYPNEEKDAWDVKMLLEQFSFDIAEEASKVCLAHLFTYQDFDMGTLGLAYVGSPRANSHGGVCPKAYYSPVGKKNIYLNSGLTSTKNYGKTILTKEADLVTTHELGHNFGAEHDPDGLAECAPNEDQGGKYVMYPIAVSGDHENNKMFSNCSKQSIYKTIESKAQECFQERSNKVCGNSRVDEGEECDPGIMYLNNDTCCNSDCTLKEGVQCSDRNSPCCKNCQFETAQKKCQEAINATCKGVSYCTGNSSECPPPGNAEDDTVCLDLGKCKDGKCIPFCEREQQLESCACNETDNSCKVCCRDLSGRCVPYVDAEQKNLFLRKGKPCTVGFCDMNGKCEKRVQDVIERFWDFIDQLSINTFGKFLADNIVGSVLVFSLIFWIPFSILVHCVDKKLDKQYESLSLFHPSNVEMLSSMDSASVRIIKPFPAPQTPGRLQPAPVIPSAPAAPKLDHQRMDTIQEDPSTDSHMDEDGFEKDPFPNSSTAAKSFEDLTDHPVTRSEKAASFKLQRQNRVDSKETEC
Lipid droplet: hepatic lipid droplet formation modulation. AML12 mouse hepatocytes, oleate lipid droplets, BODIPY imaging. inhibition, % at 6.5 µM. 240,000 tested, 0.4% active. AID 1656;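 active = lipid droplet intensity inhibited by at least 50%, with more than 500 cells counted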
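Assay system: AML12 hepatocytes (mouse); Probe or stimulus: oleic acid at 100 µM to induce lipid droplet formation; Dosing: compound at 6.5 µM only; Schedule: compound with oleate, overnight; Detection: fluorescence imaging, 20x objective, two fields per well; Measure: % inhibition of lipid droplet signal.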
MPTP inh: inhibitors of mitochondrial permeability transition pore; isolated mouse mitochondria, Ca2+ swelling absorbance, 30 min; inhibition, % at 10 µM; 360,000 tested, 1.4% active;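 active = inhibition of 50% or more, scaled per plate between neutral and stimulator controls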;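 note: 0% = DMSO wells given calcium and 100% = 1 mM EGTA wells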
V-ATPase pHluor: yeast V-ATPase proton transport regulation by pHLuorin; 350,000 tested, 0.37% active; S. cerevisiae, pHLuorin cytosolic pH fluorescence; AID 504577; response, % at 10 µM; in the data active = response mostly above about 7.3%, no sharp cut-off; inactive = mostly below about 5.4%; note: actives read high
ADAM10 inh: ADAM10 inhibition, QFRET primary screen; O14672; recombinant ADAM10, EDANS/DABCYL FRET peptide cleavage, 3 h; inhibition, % at 7 µM; 370,000 tested, 0.62% active; AID 720582;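 active = inhibition above a per-campaign cutoff equal to the mean of compounds falling between control-based bounds plus 3 SD, cut at about 20% in these data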;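 note: 0% = DMSO wells while the 100% control is not disclosed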
V-ATPase pH SP: yeast V-ATPase proton transport regulation. AID 602197. response, % at 10 µM. 980 tested, 2% active. shares compounds with V-ATPase pHluor. S. cerevisiae pHLuorin cytosolic pH; in the data active = response above about 24%;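 note: plate controls were vehicle wells for no effect and positive control wells for full effect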
An asterisk follows results filed as active; / = no result shown.

SMILES | aDG glyco act | ADAM17 inh | Lipid droplet | MPTP inh | V-ATPase pHluor | ADAM10 inh | V-ATPase pH SP
Cn1cc(CNC(=O)c2cc(COc3ccc4c(c3)CCCC4)on2)cn1 | 0 | 1 | 18 | 1 | -1 | 4 | /
O=C(COc1coc(CN2CCCc3ccccc32)cc1=O)Nc1ccc([N+](=O)[O-])cc1 | 0 | -3 | / | 0 | 7.4* | -13 | 0
CCn1c(=O)n(CC(=O)N2CCN(c3ccc(F)cc3)CC2)c(=O)c2ccccc21 | / | 0 | / | / | / | -1 | /
COc1ccc(N2CCC(CNC(=S)Nc3cc(C)cc(C)c3)C2)cc1 (stereo unspecified) | 0 | -1 | 2 | 45 | -3 | 6 | /
OCCNCc1cc(Br)ccc1OCc1ccccc1 | 1 | -3 | -12 | 0 | -2 | -6 | /
CCc1nc2ccc(C(=O)NCCc3ccccc3OC)cc2nc1CC | 1 | 0 | -7 | -1 | 8 | 6 | /
CC(=O)NCCNS(=O)(=O)c1ccc(C)c([N+](=O)[O-])c1 | 0 | 2 | 3 | 0 | 10* | 3 | 1
COc1ccc(/C=C/C(=O)Nc2ccc(S(=O)(=O)Nc3onc(C)c3C)cc2)cc1OC | 1 | -5 | -3 | 1 | 6 | -20 | /
Cc1cc(OCCCC(=O)NC2=NCCS2)ccc1Cl | 0 | 0 | 6 | 2 | 9.5* | 2 | -2
COC(=O)c1cc(-c2ccccc2OC)c(=O)n2c1CCC2 | / | -3 | / | / | / | -6 | /
Nc1ccccc1NC1=CC(=O)CC(c2ccco2)C1 (stereo unspecified) | 0 | -2 | -13 | -1 | 11* | 1 | 1
Cc1csc(=O)n1CC(=O)OCC(=O)c1c(N)n(CC(C)C)c(=O)n(C)c1=O | 0 | -1 | / | -1 | 2 | 5 | /
CCOC(=O)c1[nH]c2ccccc2c1NC(=O)c1nonc1C | 0 | 3 | / | -1 | -3 | -5 | -30
Cc1ccc(NC(=O)c2c(C(F)(F)F)nn(C)c2SCc2ccc(Cl)cc2)cc1C | 1 | 7 | / | 36 | -1 | 17 | /
Cc1cccc(/C(N)=N/OC(=O)Cc2cccs2)c1 | 0 | -3 | / | 4 | 8.5* | 2 | 0
CN1C(=O)c2cc(NC(=O)Nc3ccccc3)ccc2OC[C@H]2O[C@@H](CC(=O)NCC(F)(F)F)CC[C@@H]21 | / | -10 | / | / | / | 0 | /
Cc1ccc(/C=C/C(=O)c2ccc(N3CCOCC3)cc2)s1 | 0 | 3 | 0 | 0 | 10* | 3 | -1
O=C(c1ccc(Cl)cc1)[C@@H]1[C@@H]2C(=O)N(c3ccccc3)C(=O)[C@@H]2C2c3ccccc3C=NN21 (stereo partly specified) | 0 | 2 | 1 | -1 | 10* | -3 | -2
O=C(NC1CCCCN(Cc2cccc(C(F)(F)F)c2)C1=O)c1ccc(COc2ccccc2)cc1 (stereo unspecified) | / | 6 | / | / | / | 14 | /
O=C(CCC1CCN(C(=O)CC2=CCCCC2)CC1)NCc1ccc(F)cc1 | 0 | -17 | / | 0 | 7.1* | -58 | 1
O=C(Nc1ccc(Oc2ccccc2)nc1)C1CCCCN1Cc1ccco1 (stereo unspecified) | 1 | -5 | -75 | 1 | -12 | -5 | /
O=C1C(Cc2ccccc2)Nc2ncnc(N3CCc4ccccc4C3)c2N1Cc1ccc(Cl)cc1 (stereo unspecified) | 1 | / | / | -1 | -2 | / | /
Cc1nn(CC2CC2)c(=O)n1-c1ccc(Cl)cc1 | 0 | 0 | -24 | 0 | -1 | 7 | 1
CCc1ccccc1OCC(=O)Nc1cccc(S(=O)(=O)NC2=NCCC2)c1 | 0 | -2 | / | -2 | 9.5* | -1 | 1
S=c1[nH]nc(-c2cc(-c3ccccc3)n[nH]2)n1N=Cc1cccc(OCc2ccccc2)c1 | / | 1 | / | / | / | 1 | /
SMILES | aDG glyco act | ADAM17 inh | Lipid droplet | MPTP inh | V-ATPase pHluor | ADAM10 inh | V-ATPase pH SP
O=C(NC1CCCCN(Cc2ccc(Cl)cc2)C1=O)c1ccccc1 (stereo unspecified) | / | -7 | / | / | / | -11 | /
Cc1cccc2sc(N(CCCN(C)C)C(=O)c3ccc(Cl)s3)nc12 | 0 | 0 | 4 | 3 | 11* | 5 | 0
COc1ccc2c(c1)C(CC(=O)NN)CCC2 (stereo unspecified) | 0 | -2 | / | -2 | 13* | 2 | 0
COC(=O)N/N=C/c1cn(Cc2ccccc2F)c2ccccc12 | 0 | -2 | -29 | 1 | 10* | -1 | 2
O=C(O)CCCC(=O)N1CCCC1 | 0 | 0 | 15 | -3 | 12* | 4 | -2
CCOC(=O)Cn1c(=O)cc(C)c2ccccc21 | 0 | 2 | -16 | 0 | -6 | -8 | -1
Cc1ccc(S(=O)(=O)NC2CC2)cc1[N+](=O)[O-] | 0 | 1 | 10 | -1 | -2 | 2 | /
O=C(Nc1ccc2c(c1)OCO2)N1CCC(c2nc3ccc(Cl)cc3[nH]2)CC1 | / | -2 | / | / | / | 1 | /
CCC(C)c1ccc(NC(=O)CSc2nnc(-c3cccc(C)c3)n2C)cc1 (stereo unspecified) | / | 2 | / | / | / | 4 | /
COc1ccc(-n2c(C)cc(C(=O)CN3C(=O)NC4(CCCc5sccc54)C3=O)c2C)cc1 (stereo unspecified) | 0 | 6 | -33 | 6 | 10* | 14 | -1
COC(=O)[C@]12C[C@H](CC(=O)N3CCN(C(=O)C4CC4)CC3)C(=O)N(Cc3ccc(Cl)cc3Cl)C1=C[C@H](COCc1ccccc1)O[C@@H]2C | / | 0 | / | / | / | 6 | /
CC(CCc1ccc(O)cc1)NCCC(c1ccccc1)c1ccccc1 (stereo unspecified) | 0 | -3 | -11 | 8 | 2 | 5 | /
CCOC(=O)C(CCCOc1ccc(C)cc1)C(=O)OCC | 0 | -1 | -9 | -2 | 9.6* | 4 | -6
CCCC[C@H]1C2CC(OC(=O)Nc3cccc(C(F)(F)F)c3)C(C2)[C@H]2CCCCN21 (stereo partly specified) | / | 0 | / | / | / | 1 | /
COc1cccc(-n2c(CCn3nc(C)c([N+](=O)[O-])c3C)n[nH]c2=S)c1 | 0 | -1 | 28 | -1 | 9.7* | -3 | -2
CCCc1nc2sc3c(c2c(=O)n1NC(=O)CCC(=O)O)CCCC3 | 0 | / | 12 | 0 | 8.6* | / | -4
CCOC(=O)Cc1cc(=O)n2[nH]c(C)c(-c3ccccc3OC)c2n1 | 0 | -8 | -5 | 1 | 19* | -10 | 0
CN(C(=S)Nc1ccc(Oc2ccccc2)cc1)C1CCCCC1 | 1 | 3 | 14 | 46 | -2 | 7 | /
CCOC(=O)N1CCN(C(=O)C[C@H]2C[C@@]3(C(=O)OC)C(=C[C@H](COCc4ccccc4)O[C@@H]3C)N(CCc3ccc(OC)c(OC)c3)C2=O)CC1 | / | 3 | / | / | / | 4 | /
CCCCCCCCN1C(=O)[C@@H](CC(=O)N2CCN(C(=O)C3CC3)CC2)C[C@@]2(C(=O)OC)C1=C[C@H](C(C)C)O[C@@H]2C1CC1 | / | 3 | / | / | / | 7 | /

Source: PubChem BioAssay
